{"data": "Assay results pooled from the literature", "medium": "Caco-2", "note": "Protocols differ between the studies behind these lines."}
{"Structure (SMILES)": "C[C@H]1O[C@@H](O[C@H]2[C@@H](O)C[C@H](O[C@H]3[C@@H](O)C[C@H](O[C@H]4CC[C@@]5(C)[C@H](CC[C@@H]6[C@@H]5C[C@@H](O)[C@]5(C)[C@@H](C7=CC(=O)OC7)CC[C@]65O)C4)O[C@@H]3C)O[C@@H]2C)C[C@H](O)[C@@H]1O", "Papp A→B [nm/s]": 0.218}
{"Structure (SMILES)": "COCCc1ccc(OCC(O)CNC(C)C)cc1 (stereo not shown)", "pH": "pH 7.4", "Papp A→B [nm/s]": 736}
{"Structure (SMILES)": "Cc1ncsc1-c1ccc(CNC(=O)[C@@H]2C[C@@H](O)CN2C(=O)[C@@H](NC(=O)C2(F)CC2)C(C)(C)C)c(OCCOc2ccc(CN3CCN(c4cc(-c5ccccc5O)nnc4N)CC3)cc2)c1", "time": "2 h", "pH": "pH 7.2", "Papp A→B [nm/s]": 22}
{"Structure (SMILES)": "C=CC(=O)Nc1cc(Nc2nccc(-c3cn(C)c4ccccc34)n2)c(OC)cc1N(C)CCN(C)C", "pH": "pH 7.4", "Papp A→B [nm/s]": 86.4}
{"Structure (SMILES)": "COc1cccc2c(-c3ccccc3)cc(-c3ccc(-c4ccc(C(=O)O)cc4)[nH]3)nc12", "Papp A→B [nm/s]": 24.2}
{"Structure (SMILES)": "Nc1nc2c(ncn2COCCO)c(=O)[nH]1", "tested at": "10 µM", "time": "2 h", "pH": "pH 7.4", "Papp A→B [nm/s]": 0.803}
{"Structure (SMILES)": "COc1cc(F)ccc1-c1ncnc(Nc2cccc(CS(N)(=O)=O)c2)n1", "tested at": "2 µM", "time": "2 h", "pH": "pH 7.2", "Papp A→B [nm/s]": 22}
{"Structure (SMILES)": "O=C(O)CCc1ccc(Oc2ccc(-c3noc(-c4ccc(O)cc4)n3)cc2)cc1", "time": "2 h", "pH": "pH 7.4", "Papp A→B [nm/s]": 180}
{"Structure (SMILES)": "CCn1c(=O)c2c(nc(S)n2C)n(C)c1=O", "tested at": "10 µM", "time": "2 h", "Papp A→B [nm/s]": 27}
{"Structure (SMILES)": "CC(C)NCC(O)COc1cccc2ccccc12 (stereo not shown)", "tested at": "5 µM", "time": "1 h", "Papp A→B [nm/s]": 193}
{"Structure (SMILES)": "CNC(=C[N+](=O)[O-])NCCSCc1ccc(CN(C)C)o1", "Papp A→B [nm/s]": 4}
{"Structure (SMILES)": "Cn1c(S)nc2c1c(=O)n(Cc1ccccc1)c(=O)n2C", "tested at": "10 µM", "time": "2 h", "Papp A→B [nm/s]": 100}
{"Structure (SMILES)": "CC(C)(C)NCC(O)COc1cccc2c1CC(O)C(O)C2 (stereo not shown)", "Papp A→B [nm/s]": 0.514}
{"Structure (SMILES)": "COc1cc(Cl)c(C(=O)N[C@@H](CN[C@H]2CC[C@@H](N)CC2)Cc2ccc(C#N)cc2)cc1-c1ccc(CN[C@H](C)c2ccc(C)cc2)o1", "tested at": "2 µM", "time": "2 h", "pH": "pH 7.2", "Papp A→B [nm/s]": 39}
{"Structure (SMILES)": "CCC(=O)N[C@H]1Cc2cccc(C(=O)OCOC(=O)C(CC)CC)c2OB1O", "tested at": "5 µM", "time": "2 h", "pH": "pH 7.4", "Papp A→B [nm/s]": 82.5}
{"Structure (SMILES)": "O=C(C1CCCCC1)N1CC(=O)N2CCc3ccccc3C2C1 (stereo not shown)", "Papp A→B [nm/s]": 384}
